Efflux pump mplx – blocks antifungal efflux pumps in multiplex yeast assay. inhibition, % at 10 µM. S. cerevisiae Candida pump triplex, Nile Red efflux. 330,000 tested, 0.44% active;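 active = plate passing quality check with inhibition over a set limit, or well fluorescence over plate mean plus 4 SD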;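 also: Nile Red retained in pooled yeast measured as flow cytometry median fluorescence; higher means more Nile Red kept so more efflux inhibition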
Beta cell apopt – blocks beta cell apoptosis | INS-1E cytokine-induced death, ATP luminescence, 48 h; percent of positive-control rescue, neutral wells zero | protection from apoptosis, % (no concentration beside the values) | 300,000 tested, 0.8% active;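 active = Every replicate reaches about 75%, or at least half do and their mean reaches it too, limit read from the data; inconclusive = At least half of replicates reach the limit but their mean does not; inactive = Under half of replicates reach the limit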;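 also: higher means more ATP so stronger rescue from cytokine killing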
WT yeast gro inh – growth inhibition of WT yeast, mitochondrial fusion screen | mitochondrial fusion phenotypic screen, WT strain | AID 1362 | 190,000 tested, 2.1% active | inhibition, % at 10 µM; in the data active = inhibition above about 58%; tested in S. cerevisiae
T cruzi repl – blocks replication of Trypanosoma cruzi; T. cruzi beta-gal in NIH3T3, luminescence, 90 h; inhibition, % (concentration not given with the values); 300,000 tested, 1.4% active;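 active = mean inhibition across valid replicates above about 55%, limit read from the data; inconclusive = mean below that limit but half or more replicates reach it; inactive = mean below it, under half of replicates reach it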;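 also: signal also drops with host cell toxicity which is not excluded here; higher percent means less beta-gal luminescence so fewer parasites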
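System: NIH/3T3 fibroblasts plus reporter T. cruzi. Medium: DMEM plus 2% FBS. Probe or stimulus: 5000 reporter trypomastigotes per well. Compound: single 50 nL compound addition per well in DMSO. Incubation: co-culture of at least 90 h after 3 h attachment. Detection: GalScreen β-gal luminescence, detergent lysis, 60 min. Evaluation: parasite load inhibition, %.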
SUMO Mot1 rescue – inhibitors of SUMOylation pathway: yeast Mot1-301 growth rescue | S. cerevisiae Mot1-301 growth rescue, ATP luminescence, 38.5C; percent above DMSO median, 100 means doubled | growth rescue, % at 18.8 µM | AID 2716 | 320,000 tested, 1% active;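 active = every valid replicate shows activation above 250% relative to neutral control wells; inactive = the rest, any valid replicate at or below 250%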
CSC inhib – blocks cancer stem cells. cancer stem cell-like cells viability, luminescence. inhibition, % at 7.5 µM. 300,000 tested, 1.1% active. AID 2717; in the data active = inhibition above about 75%; inconclusive = no clear call, values can overlap the other calls; tested in HMLE shEcad cells
Mot1 SUMO dose – inhibits SUMO pathway, affecting Mot1-301 yeast growth | shares compounds with SUMO Mot1 rescue | S. cerevisiae Mot1-301 galactose growth, ATP luminescence, 24 h; -100 = growth of slx-deleted rescue strain | growth activity, percent, % at 42 µM | 2,300 tested, under 10 active;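 active = Signal drops as the depositor expects, and the fitted half-maximal dose is no more than ten times the top valid tested dose; inconclusive = Poor fit, or a flat curve whose signal drops by 30% to 70%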;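 also: more negative values mean stronger growth rescue toward the control strain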
Numbers stand for hits; - = inactive; ? = inconclusive; . = not tested or not shown; + = active, no number. Hits are enriched below; roughly 4.8% of the tested compounds scored in any of these assays.

SMILES	Efflux pump mplx	Beta cell apopt	WT yeast gro inh	T cruzi repl	SUMO Mot1 rescue	CSC inhib	Mot1 SUMO dose
O=C(NCc1ccc(Cl)cc1)C1CCN(c2nnc(N3CCCC3=O)s2)CC1	-	-	.	-	-	-	.
CN(C)CCNC(=O)c1onc(CSc2ccc(F)c(F)c2)c1C(=O)NCCN(C)C	-	-	.	-	578	-	-
CCOC(=O)c1c(C)[nH]c(C(=O)COC(=O)c2ccncc2)c1C	-	-	-	-	+	-	-
Cc1cc(NC(=O)CN2CCN(c3ccc(O)cc3)CC2)no1	-	-	-	-	-	-	.
O=C(Nc1ncccn1)c1ccc(C(F)(F)F)cc1	-	-	-	-	438	-	-
CN(C)/C=N/NC(=O)c1ccccc1	-	-	-	-	921.0	-	-
COc1ccc(OCC(=O)NNC(=O)c2ccc3c(=O)n4c(nc3c2)CCC4)cc1	-	-	.	-	-	-	.
CN1CCN(C(c2ccccn2)c2cc(Cl)c3cccnc3c2O)CC1 (stereo not given)	-	-	-	?	-	-	.
Cc1ccc(N(C(=O)Cn2nnc3ccccc32)C(C(=O)NC2CCCCC2)c2cn(C)nc2C)cc1 (stereo not given)	-	-	-	-	835	-	-
CN(C(=O)CSc1nc(-c2ccccc2)c(-c2ccccc2)o1)C1CCS(=O)(=O)C1 (stereo not given)	-	-	-	-	543.2	-	-
CCn1c(SCC(=O)Nc2ccc(NC(=O)c3ccco3)cc2)nnc1-c1cccs1	-	-	.	-	+	.	-
CCCCn1c(N)c(N(CCOC)C(=O)c2ccc(Cl)c(S(=O)(=O)N3CCCCC3)c2)c(=O)[nH]c1=O	-	-	.	-	698	-	-
O=c1[nH]c(C(F)(F)F)nc2c1nnn2Cc1ccccc1F	-	-	-	-	-	-	.
Cc1cccc(N2CC(C(=O)Nc3nnc(SCc4ccccn4)s3)CC2=O)c1 (stereo not given)	-	-	.	-	-	-	.
COC(=O)/C=C1\S/C(=N/NC(=O)c2ccccc2)NC1=O	-	-	-	-	-	-	.
CCOC(=O)c1ccccc1NC(=O)CSc1ccc(-c2ccccn2)nn1	-	-	.	-	782.9	-	-
CCN(Cc1ccncc1)C(=S)Nc1c(C)cccc1C	-	-	-	-	-	.	.
CCc1c(C(=O)N2CCN(c3ccccc3F)CC2)[nH]c(C)c1C(C)=O	-	-	-	-	+	-	-
O=C(NC1CCCCC1)C(c1ccncc1)N(Cc1ccc2c(c1)OCO2)C(=O)C(F)(F)F (stereo not given)	-	-	-	-	576.7	-	-
CCc1cc2ccc(C)cc2nc1SCC(=O)NC1CCCC1	-	-	.	-	-	.	.
CC(C)Oc1ccc(C(=O)NC2CCN(Cc3ccccc3)CC2)cc1	-	-	.	-	-	-	.
Cc1ccc(CNC(=O)CCS(=O)(=O)c2ccc(Br)s2)o1	-	-	-	-	-	-	.
O=C(N/N=C/c1ccc(Br)s1)c1ccncc1	-	-	-	-	.	.	.
O=C1c2cccnc2C(=O)N1Cc1ccc(S(=O)(=O)N2CCOc3ccc(Cl)cc32)cc1	-	-	.	-	-	-	.
CCOC(=O)c1c(-c2ccc(C)cc2)csc1NC(=S)NC(=O)c1ccccc1	-	-	-	-	-	.	.
SMILES	Efflux pump mplx	Beta cell apopt	WT yeast gro inh	T cruzi repl	SUMO Mot1 rescue	CSC inhib	Mot1 SUMO dose
COc1ccc(-c2csc(Nc3cc(C)ccn3)n2)cc1C	-	-	.	-	515.3	-	-
CN(C)S(=O)(=O)c1ccc(C(=O)/C=C/c2cccnc2)cc1	-	-	.	-	644	-	-
O=C(CCS(=O)(=O)c1ccc(Br)s1)NCc1ccccc1	-	-	-	-	737	-	-
O=C1CCc2cc(S(=O)(=O)N3CCC(C(=O)NC4CCCC4)CC3)ccc2N1	-	.	-	-	518	-	-
CCOc1ccc(S(=O)(=O)Nc2cc(SCC(=O)O)c(O)c3ccccc23)cc1	-	.	.	-	-	.	.
CCOC(=O)c1cnc(-n2nc(C)cc2C)nc1Nc1ccc(C)cc1	.	.	-	-	.	.	.
O=C(NCCCCc1ccccc1)c1cccc([N+](=O)[O-])c1	-	-	-	-	-	-	.
Clc1ccc(CN(Cc2ccccc2)C(c2cccs2)c2nnnn2C2CCCC2)cc1 (stereo not given)	-	-	-	-	657	-	-
C[C@@]12C(=O)Nc3cc(Cl)ccc3C(=O)N1[C@H]1c3ccccc3OC[C@@H]1[C@@H]2c1ccccc1	-	-	.	.	454	-	-
CC(C)c1ccc(NC(=O)COc2ccccc2)cc1	-	-	.	-	-	-	.
CCCc1nc2c(nnn2Cc2ccccc2F)c(=O)[nH]1	-	-	-	-	386	-	-
O=C(C(=O)N1CCN(c2ccc(F)cc2)CC1)c1c[nH]c2ccccc12	-	-	-	-	-	-	.
N#Cc1ccc(NC(=O)COc2ccc(-n3cnnn3)cc2)cc1	-	-	.	.	-	-	.
O=C(NCCN1CCOCC1)c1cc(Sc2ccccc2Cl)nc2ccccc12	-	-	-	-	-	-	.
O=C1NC(=S)N/C1=C/c1cccnc1	-	-	.	-	-	-	.
COC(=O)CSc1ccc(S(=O)(=O)N2CCCCCC2)cc1[N+](=O)[O-]	-	-	-	-	520	-	-
COc1ccc(-c2n[nH]c(=S)n2-c2ccc(Br)cc2)cc1OC	-	-	.	-	-	-	.
NS(=O)(=O)c1ccc(CCNC(=O)CSc2nc3ccccc3c(=O)n2CCC(=O)N2CCCCC2)cc1	-	-	-	-	-	-	.
Cc1ccc2cccc(OCc3nnc(SCC(=O)O)n3C)c2n1	-	-	-	-	+	-	-
COc1ccc(NC2CC(=O)N(c3cccc([N+](=O)[O-])c3)C2=O)cc1 (stereo not given)	-	-	-	-	-	-	.
CCn1nnc(-c2ccccc2NC(=O)c2cnccn2)n1	-	-	.	-	407	-	-
CC(=O)N1CCN(c2nnc(-c3ccc(C)cc3)c3ccccc23)CC1	-	-	.	-	-	-	.
OCCCCNCc1ccc(OCc2ccccc2Cl)cc1	-	-	-	-	-	-	.
CN(C)S(=O)(=O)c1ccc(Cl)c(NC(=O)CN2C(=O)NC(C)(C3CC3)C2=O)c1 (stereo not given)	-	-	.	-	651.1	-	-
CCn1c(CSCc2ccc(F)cc2)nnc1SCC(=O)NCc1ccccc1	-	-	-	-	924.1	-	-
CC1=C(C(N)=O)C(c2ccccn2)n2nc(SCc3ccccc3Cl)nc2N1 (stereo not given)	-	-	-	-	384	-	-
O=C1/C(=C/c2ccccc2)CCC1C1CCCC1 (stereo not given)	-	-	-	-	-	-	.
O=C(c1cc(Cl)ccc1O)N1CCN(S(=O)(=O)c2cccs2)CC1	-	-	.	-	-	-	.
CCc1nnc2n1N=C(c1ccc(Cl)cc1)CS2	-	-	.	-	394	-	-

Assay outcomes: PubChem, several laboratories
